High-throughput results (PubChem)
Compounds with a hit are over-represented: about 3.1% of the library has one in this group of screens.
CHO parental Ca – signal in parental CHO cells, OX1R antagonist counter-screen. inhibition, % at 5.6 µM. hit rate 0.63% among 330,000. parental CHO-K1, ATP-induced calcium, Fluo-8 fluorescence. AID 463079;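 active = inhibition above that plate's mean sample inhibition plus 3 SD, cut at about 26% in these data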
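test system = CHO parental line | reagent = ATP stimulus | measured by = intracellular calcium via Fluo-8 no-wash fluorescent dye | control set = ATP and no-ATP DMSO wells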
OX1R antag-1 – human HCRTR1 antagonism; O43613; CHO/OX1R cells, Fluo-8 calcium fluorescence, orexin A; inhibition, % at 5 µM; hit rate 0.43% among 330,000; AID 434989;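 active = inhibition above its plate's threshold, mean inhibition of all tested compounds on the plate plus 3 SD, cut at about 37% in these data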
OX1R antag-2 – blocks the human orexin 1 receptor; O43613; OX1R-expressing cells, FRET antagonist read-out; inhibition, % at 6.6 µM; hit rate 1.8% among 330,000; in the data active = inhibition mostly above about 38%, no sharp cut-off; inactive = mostly below about 40%
GPR7 antag – human neuropeptides B/W receptor 1 antagonism; P48145; hit rate 1.1% among 290,000; GPR7-expressing cells, fluorescence antagonist assay; inhibition, % at 4.4 µM; in the data active = inhibition above about 16%, passing the limit was not always enough;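 note: cells stimulated with the agonist NPW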
Target sequence (P48145 whole entry, looked up): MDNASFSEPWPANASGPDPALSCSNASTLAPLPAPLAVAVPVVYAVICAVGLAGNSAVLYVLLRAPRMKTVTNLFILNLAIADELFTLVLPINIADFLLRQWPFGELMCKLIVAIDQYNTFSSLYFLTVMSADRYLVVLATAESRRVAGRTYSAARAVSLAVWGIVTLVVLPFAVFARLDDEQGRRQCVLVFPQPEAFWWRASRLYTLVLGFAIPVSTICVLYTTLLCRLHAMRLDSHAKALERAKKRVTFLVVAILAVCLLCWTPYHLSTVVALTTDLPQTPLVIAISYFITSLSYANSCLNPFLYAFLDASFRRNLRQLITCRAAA
GalR3 antagonist – human GalR3 antagonism; HEK293 GalR3-CNG cAMP membrane potential fluorescence; galR3 body fused to GalR1 C-terminus; inhibition, % at 3 µM; hit rate 0.44% among 360,000; AID 651719;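 active = inhibition above the screen-wide average plus 3 SD, cut at about 13% in these data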;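 note: forskolin and galanin both at EC90 stimulate the cells; cAMP rise reported by CNG channel membrane potential dye signal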
Target sequence (O60755 1-299 limits assumed): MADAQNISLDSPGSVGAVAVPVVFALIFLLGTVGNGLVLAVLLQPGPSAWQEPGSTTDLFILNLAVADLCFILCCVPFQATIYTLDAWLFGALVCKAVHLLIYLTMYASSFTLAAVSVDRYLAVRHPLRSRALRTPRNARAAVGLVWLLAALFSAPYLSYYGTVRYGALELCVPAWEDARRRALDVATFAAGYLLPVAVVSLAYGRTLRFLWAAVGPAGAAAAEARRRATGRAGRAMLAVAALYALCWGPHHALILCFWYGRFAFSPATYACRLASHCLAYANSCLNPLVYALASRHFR
GPR7 antag conf – human GPR7 antagonism, confirmation assay; shares compounds with GPR7 antag; GPR7-expressing cells, calcium fluorescence antagonist mode; inhibition, % at 4.4 µM; hit rate 52% among 2,400; in the data active = inhibition above about 24%;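 note: stimulated with the GPR7 agonist NPW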
MCHR1 antagonist – MCHR1 (human) antagonism in GPR7 counter-screen. AID 2148. shares compounds with GPR7 antag. hit rate 62% among 2,400. MCHR1-expressing cells, fluorescence antagonist assay. inhibition, % at 4.4 µM; in the data active = inhibition above about 22%
Each line names hits and unclear results; the compound was inactive in the other large screens (follow-up assays come after a bar, where shown); ! = not confirmed by another sample.

COc1ccc(/C=N/NC(=O)c2cc3c(ccc4ccccc43)o2)c(OC)c1	none (no result: CHO parental Ca, OX1R antag-1, OX1R antag-2)
CCOC(=O)CSc1nc(N)c(C#N)c(-c2ccc(OCC)cc2)c1C#N	GPR7 antag 22 | GPR7 antag conf inactive | MCHR1 antagonist 22
CC(=O)NCCNc1nc2cc(-c3cnn(CCC(C)C)c3)sc2c(=O)n1C	none (no result: CHO parental Ca, OX1R antag-1, OX1R antag-2, GPR7 antag)
CCc1ccc(N/C(SCc2ccccc2C)=C(/C#N)C(=O)NCc2ccco2)cc1	none
O=C1C=C(c2ccc(OC(F)(F)F)cc2)C[C@@H](c2ccc(Cl)cc2)C1	none (no result: GPR7 antag)
COc1cccc(NC(=O)CN2C(=O)COc3ccc(S(=O)(=O)N4CCC(C)CC4)cc32)c1	GPR7 antag 23.2 | GPR7 antag conf inactive | MCHR1 antagonist inactive
O=C(Nc1ccc2c(c1)OCCO2)C1CCCN(S(=O)(=O)c2cccc3nsnc23)C1 (centres undefined)	none
Cc1ccc(Cn2cc(CN3CC(N(C)C)CS3(=O)=O)nn2)cc1 (centres undefined)	none (no result: CHO parental Ca, OX1R antag-1, OX1R antag-2, GPR7 antag)
CCCCCCOC(=O)C[N+](C)(C)CCOC1CC2CCC1(C)C2(C)C (centres undefined)	GPR7 antag 31.5 | GPR7 antag conf 65.3 | MCHR1 antagonist 62.9
Nc1nonc1-n1nnc(C(=O)N/N=C/c2ccccn2)c1-c1ccccc1	none (no result: CHO parental Ca, OX1R antag-1, OX1R antag-2)
CCOC(=O)[C@]12CCCC=C1N(Cc1ccc(Cl)cc1Cl)C(=O)[C@H](CC(=O)N1CCN(C(=O)C3CC3)CC1)C2	none (no result: CHO parental Ca, OX1R antag-1, OX1R antag-2, GPR7 antag)
O=S(=O)(NC1CCCC1)c1ccc(S(=O)(=O)NC2CCCC2)cc1	GPR7 antag 43 | GPR7 antag conf 51 | MCHR1 antagonist 33
N#Cc1c(N2CCCCC2)nc(N2CCCCC2)c2c1CCN(Cc1ccccc1)C2	GPR7 antag 45.9 | GPR7 antag conf inactive | MCHR1 antagonist inactive
O=C1c2ccccc2S(=O)N1c1cccc(F)c1 (centres undefined)	none (no result: CHO parental Ca, OX1R antag-1, OX1R antag-2, GPR7 antag)
O=C(Nc1cccc(Cl)c1)Nc1cccc(Cl)c1	CHO parental Ca 74.0, OX1R antag-1 38.6, OX1R antag-2 92.3, GPR7 antag 21.2 | GPR7 antag conf 45.6 | MCHR1 antagonist 64.1
Cc1cc(OCCCC(=O)Nc2cccc(-n3cnnn3)c2)ccc1Cl	GPR7 antag 29 | GPR7 antag conf 48 | MCHR1 antagonist 82
NC(=O)C1CCN(c2cc(Cl)ccc2[N+](=O)[O-])CC1	GPR7 antag 26.2 | GPR7 antag conf inactive | MCHR1 antagonist inactive
COC(=O)C1=C(N)Oc2cc(N(C)C)ccc2C1c1ccccc1OC (centres undefined)	GPR7 antag 25.0 | GPR7 antag conf inactive | MCHR1 antagonist 33.1
COc1cccc(C2=CC(c3ccc(C)cc3)n3ncnc3N2)c1 (centres undefined)	none (no result: GalR3 antagonist)
CCOc1ccc(N2CC(C(=O)Nc3ccncc3)CC2=O)cc1 (centres undefined)	GPR7 antag 25 | GPR7 antag conf inactive | MCHR1 antagonist inactive
Cc1nnc(NCc2n[nH]c(=O)c3ccccc23)c2ccccc12	GPR7 antag 22 | GPR7 antag conf inactive | MCHR1 antagonist inactive
COCCNC(=S)N(C)[C@H]1C[C@H]2c3cc(-c4ccccc4)ccc3CCN2C(=O)[C@H]1[C@H](C)O	none (no result: CHO parental Ca, OX1R antag-1, OX1R antag-2, GPR7 antag)
CC(=O)Nc1ccc(OS(=O)(=O)c2c(C)cc(C)cc2C)cc1	none
O=[N+]([O-])c1c(Nc2cccc(O)c2)cc(Cl)c2nonc12	CHO parental Ca 43.0, OX1R antag-1 46.9, OX1R antag-2 94.3, GPR7 antag 35.3 | GPR7 antag conf 80.7 | MCHR1 antagonist 100.6
COc1ccc2c(CC(=O)OCC(=O)Nc3sc4c(c3C#N)CCC(C)C4)coc2c1 (centres undefined)	none
CN1C(=O)C(=C2CCCCCC2)SC1=S	GPR7 antag 31 | GPR7 antag conf inactive | MCHR1 antagonist inactive
Cc1ccc(OCCn2c(CCCO)nc3ccccc32)cc1	GPR7 antag 23 | GPR7 antag conf inactive | MCHR1 antagonist inactive
Cc1ccc(NC(=O)c2nc(C)n(-c3ccc([N+](=O)[O-])cc3)n2)cc1	none (no result: GalR3 antagonist)
CCCCCCCCCCCCCCCCn1cc[n+](C)c1	CHO parental Ca 71, OX1R antag-1 85, GPR7 antag 31! | GPR7 antag conf 94 | MCHR1 antagonist 99
COc1cccc(/C(O)=C2/C(=O)C(=O)N(CCCN3CCOCC3)C2c2ccncc2)c1 (centres undefined)	none
CCCCN(C)CC(O)Cn1cc(/C=C/C(=O)c2ccc(C)cc2)c2ccccc21 (centres undefined)	GPR7 antag 37 | GPR7 antag conf 37 | MCHR1 antagonist 36
Cc1ccc(C)c(OCCn2cc(C(=O)O)c3ccccc32)c1	GPR7 antag 95 | GPR7 antag conf inactive | MCHR1 antagonist inactive
CN(CC(=O)NCc1ccc(F)cc1)CC(=O)Nc1ccc(Cl)c(C(F)(F)F)c1	CHO parental Ca 67, OX1R antag-1 57, GPR7 antag 28 | GPR7 antag conf 27 | MCHR1 antagonist 61
COc1ccc(N(CC(=O)NCCC2=CCCCC2)S(=O)(=O)c2ccc(C)cc2)cc1	none (no result: GalR3 antagonist)
Cc1cc(C)cc(NC(=O)Nc2ccc3c(c2)N(C)C(=O)CS3)c1	CHO parental Ca 34.0, GPR7 antag 25.2 | GPR7 antag conf 29.5 | MCHR1 antagonist 75.7
Cc1cc(C)cc(N2CC(C(=O)OCC(=O)Nc3cc(C)on3)CC2=O)c1 (centres undefined)	none
O=C(/C=C/c1ccccc1)c1ccc2c(c1)OCO2	none
O=C(Cn1nc([N+](=O)[O-])nc1Br)NC(c1ccccc1)c1ccccc1	GPR7 antag 34 | GPR7 antag conf inactive | MCHR1 antagonist inactive
CC(C)(C)NC(=O)C(c1ccc(F)cc1)N(Cc1cccs1)C(=O)c1ccc(CN2CCOCC2)o1 (centres undefined)	none
C=C1CCc2c([nH]c3ccc(OCC(C)C)cc23)C1=O	GPR7 antag 56.5 (no result: CHO parental Ca, OX1R antag-1, OX1R antag-2) | GPR7 antag conf 91.3 | MCHR1 antagonist 97.5
COc1ccc(NC(=O)c2cccc(Oc3ccc([N+](=O)[O-])cc3Cl)c2)cc1	GPR7 antag 34 | GPR7 antag conf inactive | MCHR1 antagonist 36
CSc1nc(N)nc(SCC(=O)Nc2cccc(F)c2)c1C#N	CHO parental Ca 62.4, GPR7 antag 25.7 | GPR7 antag conf inactive | MCHR1 antagonist 63.6
COc1ccc(C#Cc2ccc3c(c2)c(=O)c2ccccc2n3C)cc1	none
COc1ccc(NC(=O)CSCC(=O)Nc2cccc(S(=O)(=O)N3CCCCCC3)c2)cc1	none (no result: GPR7 antag)
CCOc1ncccc1C(=O)OCC(=O)N1CCC(C)CC1	none (no result: GPR7 antag)
Cc1ccccc1OCCn1cnc2cc([N+](=O)[O-])ccc2c1=O	GPR7 antag 26 | GPR7 antag conf 27 | MCHR1 antagonist 55
O=C(COC(=O)C12CC3CC(CC(C3)C1)C2)NNC(=O)c1ccccc1	none (no result: GPR7 antag)
Cn1c(=O)c(=O)n(C)c2cc(S(=O)(=O)N3CC(=O)N(CCc4ccccc4)C(=O)C3)ccc21	GPR7 antag 23.0 | GPR7 antag conf inactive | MCHR1 antagonist inactive
O=C(Nc1ccc(F)cc1)c1nc(S(=O)(=O)Cc2ccccc2)ncc1Cl	none
